ChEMBL document CHEMBL3271965, “Synthesis and anti-DNA -virus activity of the 5'-monophosphate and the cyclic 3',5'-monophosphate of 9-(beta-D-xylofuranosyl) guanine” (J Med Chem, 1976)
In brackets after ≈: the same amount, converted by molar mass. Activity calls are given as the source filed them. The rule behind the calls is not given here.

Assays:
Human alphaherpesvirus 1 [1] = assay: Antiviral activity against Herpesvirus 1 infected in human KB cells assessed as virus-induced cytopathic effect after 72 hrs; format: functional; details: Human alphaherpesvirus 1, 72 h
In short: (§1)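 KB (human nasopharyngeal carcinoma) monolayers, 18-24 h old, infected with 320 CCID₅₀ of herpes virus type 1 or type 2. Compound added within 15 min at half-log dilutions from 1000 to 1 μg/ml. Incubated 72 h at 37°. CPE scored microscopically 0-4. Virus rating is the summed (virus control − treated) CPE differences across drug levels, halved at levels showing partial toxicity.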

Human alphaherpesvirus 2 = assay: Antiviral activity against Herpesvirus 2 infected in human KB cells assessed as virus-induced cytopathic effect after 72 hrs; format: functional, organism-based; in short: as §1
Vaccinia virus = assay: Antiviral activity against Vaccinia virus infected in human KB cells assessed as virus-induced cytopathic effect after 72 hrs; format: functional, organism-based; details: Orthopoxvirus vaccinia
Human alphaherpesvirus 1 [2] = assay: Antiviral activity against Herpesvirus 1 123 infected in Swiss mouse assessed as increase in survival at MTD, ic administered as single dose 6 hrs post infection relative to control; format: functional, organism-based
In short: (§2)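 18-20-g Swiss mice inoculated intracerebrally with an LD₇₅ of herpes virus type 1 strain 123 to induce encephalitis. One intracerebral drug treatment given 6 h after virus inoculation. Survivors counted against untreated infected controls.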

[3] = Cytotoxicity against human KB cells after 72 hrs; format: cell-based
Human alphaherpesvirus 1 [4] = assay: Antiviral activity against Herpesvirus 1 123 infected in Swiss mouse assessed as increase in survival at 0.31 to 1.25 mg/kg, ic administered as single dose 6 hrs post infection relative to control; format: functional, organism-based; in short: as §2
[5] = Therapeutic index, ratio of MTD for Swiss mouse to MID for Herpesvirus 1 123 infected in Swiss mouse; details: read-out: TI
In short: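 Therapeutic index = maximum tolerated dose / minimum inhibitory dose, based on survivors/total among treated infected mice. The ic regimen was a single MTD dose at 6 h post-inoculation. The ip regimen was b.i.d. ×9 from 4 h. Uninfected toxicity controls were run alongside.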

Mus musculus = assay: Toxicity in Swiss mouse assessed as weight loss at 52 mg/kg/day, ip; format: organism-based; set-up: route intraperitoneal; details: in vivo
In short: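 Uninfected toxicity-control Swiss mice (18-20 g) dosed intraperitoneally b.i.d. ×9 at 104 or 52 mg/kg/day, in parallel with the infected groups. Body weight and survivors/total recorded.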

Human alphaherpesvirus 1 [6] = assay: Antiviral activity against Herpesvirus 1 123 infected in Swiss mouse assessed as increase in survival at 52 mg/kg/day, ip; format: functional, organism-based
In short: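 Encephalitis induced in 18-20-g Swiss mice by intracerebral LD₇₅ of herpes virus type 1 strain 123. Drug given intraperitoneally b.i.d. ×9 starting 4 h post-inoculation at 104, 52 or 26 mg/kg/day, with saline controls. Survivors/total compared by Fisher's exact test; survival time compared by t test.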

Human alphaherpesvirus 1 [7] = assay: Antiviral activity against Herpesvirus 1 123 infected in Swiss mouse assessed as increase in survival time at 26 mg/kg/day, ip relative to control; format: functional, organism-based
In short: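 Dosed intraperitoneally b.i.d. for 9 days, starting 4 h after virus inoculation. Infected animals were compared with saline controls. Survival time was assessed by t test.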

| Compound | MIC (Human alphaherpesvirus 1 [1]) [µg/mL] | Activity (Human alphaherpesvirus 2) | Activity (Vaccinia virus) | Activity (Human alphaherpesvirus 1 [2]) | MCC at 72 h [3] [µg/mL] | Activity (Human alphaherpesvirus 1 [4]) | selectivity ratio [5] | Activity (Mus musculus) | Activity (Human alphaherpesvirus 1 [6]) | Survival (Human alphaherpesvirus 1 [7]) |
| --- | --- | --- | --- | --- | --- | --- | --- | --- | --- | --- |
| Nc1nc(O)c2ncn([C@@H]3O[C@H](CO)[C@H](O)[C@H]3O)c2n1 | 10 (≈ 35.3 µM) | Active | inactive | Active | – | – | – | – | – | – |
| Nc1nc(O)c2ncn([C@@H]3O[C@H](COP(=O)(O)O)[C@H](O)[C@H]3O)c2n1 | 10 (≈ 27.5 µM) | Active | inactive | Active | 3.2 | – | – | – | – | – |
| Nc1nc2c(ncn2[C@@H]2O[C@H](CO)[C@H](O)[C@H]2O)c(=O)[nH]1 | – | – | – | – | 10 | – | – | – | – | – |
| Nc1nc2c(ncn2[C@@H]2O[C@@H]3COP(=O)(O)O[C@@H]3[C@H]2O)c(=O)[nH]1 | 32 (≈ 92.7 µM) | Active | inactive | Active | 32 | Active | ≥ 4 | Toxic | Active | Active |
| Nc1ncnc2c1ncn2[C@@H]1O[C@H](CO)[C@@H](O)[C@@H]1O [VIDARABINE] | 3.2 (≈ 12 µM) | Active | Active | Active | 3.2 | – | – | – | – | – |
